From ChEMBL document CHEMBL1122203, “Potential tumor- or organ-imaging agents. 23. Sterol esters of iopanoic acid” (J Med Chem, 1982)

Experiments:
[1] = system: Rattus norvegicus; assay: Evaluated for distribution at 24 hours after intravenous administration in liver of female Sprague Dawley rats; assay type: ADME, organism-based; conditions: in vivo
Outline: (§1)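 Radioiodinated compound solubilized in Tween (2–3% clear solution) and given intravenously to adult female Sprague-Dawley rats, 200–250 g; 5–30 µCi per animal, 4–5 rats per group. Killed by exsanguination under ether anesthesia; organs blotted, adrenal cortex dissected from medulla, weighed samples gamma-counted (84% efficiency). Expressed as percent administered dose per gram tissue ± SEM.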

[2] = system: Rattus norvegicus; assay: Evaluated for distribution at 24 hours after intravenous administration in ovary of female Sprague Dawley rats; assay type: ADME, organism-based, Female gonad; conditions: in vivo; outline: as §1
[3] = system: Rattus norvegicus; assay: Evaluated for distribution at 24 hours after intravenous administration in thyroid of female Sprague Dawley rats; assay type: ADME, organism-based, Thyroid gland; conditions: in vivo; outline: as §1
[4] = system: Rattus norvegicus; assay: Evaluated for distribution at 0.5 hr after intravenous administration in adrenal cortex of female Sprague Dawley rats; assay type: ADME, organism-based; conditions: in vivo; outline: as §1
[5] = system: Rattus norvegicus; assay: Evaluated for distribution at 0.5 hr after intravenous administration in blood of female Sprague Dawley rats; assay type: ADME, organism-based; conditions: in vivo; outline: as §1
[6] = system: Rattus norvegicus; assay: Evaluated for distribution at 0.5 hr after intravenous administration in liver of female Sprague Dawley rats; assay type: ADME, organism-based; conditions: in vivo; outline: as §1
[7] = system: Rattus norvegicus; assay: Evaluated for distribution at 0.5 hr after intravenous administration in ovary of female Sprague Dawley rats; assay type: ADME, organism-based, Female gonad; conditions: in vivo; outline: as §1
[8] = system: Rattus norvegicus; assay: Evaluated for distribution at 0.5 hr after intravenous administration in thyroid of female Sprague Dawley rats; assay type: ADME, organism-based, Thyroid gland; conditions: in vivo; outline: as §1
[9] = system: Rattus norvegicus; assay: Evaluated for distribution at 24 hours after intravenous administration in adrenal cortex of female Sprague Dawley rats; assay type: ADME, organism-based; conditions: in vivo; outline: as §1
[10] = Percent lipid extracted at 0.5 hr from adrenal […] using CHCl3/CH3OH.; assay type: ADME, tissue-based
Outline: (§2)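 Same iv dosing of radioiodinated ester in Tween to female Sprague-Dawley rats. At 0.5 or 24 h, plasma, adrenal cortex and liver were extracted with CHCl3/CH3OH. Radioactivity in the lipid extract was counted and reported as percent of tissue radioactivity extractable, ± SE.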

[11] = Percent lipid extracted at 0.5 hr from […] using CHCl3/CH3OH.; assay type: ADME, cell-free; outline: as §2
[12] = Percent lipid extracted at 0.5 hr from liver using CHCl3/CH3OH.; assay type: ADME, tissue-based; outline: as §2
[13] = Percent lipid extracted at 24 hours from adrenal cortex using CHCl3/CH3OH.; assay type: ADME, tissue-based; outline: as §2
[14] = Percent lipid extracted at 24 hours from plasma using CHCl3/CH3OH.; assay type: ADME, cell-free; outline: as §2
[15] = Percent lipid extracted at 24 hr from liver using CHCl3/CH3OH.; assay type: ADME, tissue-based; outline: as §2
[16] = Percent parent compound extracted at 0.5 hr from adrenal cortex using CHCl3/CH3OH.; assay type: ADME, tissue-based
Outline: (§3)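 Lipid extracts from plasma, adrenal cortex and liver taken at 0.5 or 24 h after iv dosing were run on TLC beside unlabeled ester reference (iodine vapor). Eluents were petroleum ether/diethyl ether 7:2 for the cholesteryl ester and benzene/ethyl acetate 9:1 for the others, developed 14.5 cm. Plates were cut into 1-cm strips and counted; parent given as percent of extractable radioactivity.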

[17] = Percent parent compound extracted at 0.5 hr from liver using CHCl3/CH3OH.; assay type: ADME, tissue-based; outline: as §3
[18] = Percent parent compound extracted at 0.5 hr from plasma using CHCl3/CH3OH.; assay type: ADME, cell-free; conditions: read-out: Extracted; outline: as §3
[19] = Percent parent compound extracted at 24 hours from adrenal cortex using CHCl3/CH3OH.; assay type: ADME, tissue-based; outline: as §3
[20] = Percent parent compound extracted at 24 hours from liver using CHCl3/CH3OH.; assay type: ADME, tissue-based; outline: as §3
[21] = Percent parent compound extracted at 24 hours from plasma using CHCl3/CH3OH.; assay type: ADME, cell-free; conditions: read-out: Extracted; outline: as §3
[22] = system: Rattus norvegicus; assay: Evaluated for distribution at 24 hours after intravenous administration in blood of female Sprague Dawley rats; assay type: ADME, organism-based; conditions: in vivo; outline: as §1

`CCC(Cc1c(I)cc(I)c(N)c1I)C(=O)OC1CCC2(C)C(=CCC3C2CCC2(C)C(C(C)=O)CCC32)C1` (stereo unspecified) showed a Distribution [1] of 0.386%, a Distribution [2] of 1.085% and a Distribution [3] of 156.7%. The Distribution [4] was 23.083%, the Distribution [5] was 1.727% and the Distribution [6] was 5.214%. The Distribution [7] was 2.126%, the Distribution [8] was 0.945% and the Distribution [9] was 4.256%. The Extracted [10] was 89.5%, the Extracted [11] was 86.7% and the Extracted [12] was 87.6%. It also gave an Extracted [13] of 87.3%, an Extracted [14] of 60% and an Extracted [15] of 76.1%. For the same compound, the Extracted [16] was 92.1%, the Extracted [17] was 89.2% and the remaining at 0.5 h [18] was 91.9%. It also gave an Extracted [19] of 68.2%, an Extracted [20] of 69.1% and a remaining at 24 h [21] of 44.6%. It also gave a Distribution [22] of 0.039%.
`CCC(Cc1c(I)cc(I)c(N)c1I)C(=O)OC1CCC2(C)C(=CCC3C4CCC(=O)C4(C)CCC32)C1` (stereo unspecified) showed a Distribution [1] of 0.108%, a Distribution [2] of 1.205% and a Distribution [3] of 143.74%. The Distribution [4] was 15.38%, the Distribution [5] was 1.275% and the Distribution [6] was 3.612%. It also gave a Distribution [7] of 1.886%, a Distribution [8] of 1.392% and a Distribution [9] of 3.958%. The Extracted [10] was 85.5%, the Extracted [11] was 63.1% and the Extracted [12] was 81.5%. For the same compound, the Extracted [13] was 83.4%, the Extracted [14] was 64.2% and the Extracted [15] was 61.8%. The Extracted [16] was 83.4%, the Extracted [17] was 61.8% and the remaining at 0.5 h [18] was 64.2%. For the same compound, the Extracted [19] was 16.8%, the Extracted [20] was 42.5% and the remaining at 24 h [21] was 38%. It also gave a Distribution [22] of 0.085%.
Work on `CCC(Cc1c(I)cc(I)c(N)c1I)C(=O)OC1CCC2(C)C(=CCC3C2CCC2(C)C(C(C)CCCC(C)C)CCC32)C1` (stereo unspecified) yielded a Distribution [1] of 6.59%, a Distribution [2] of 24.542% and a Distribution [3] of 3.571%. The Distribution [4] was 4.9%, the Distribution [5] was 5.191% and the Distribution [6] was 4.035%. The Distribution [7] was 5.161%, the Distribution [8] was 0.868% and the Distribution [9] was 11.029%. For the same compound, the Extracted [10] was 83.1%, the Extracted [11] was 83.4% and the Extracted [12] was 87.2%. For the same compound, the Extracted [13] was 92.1%, the Extracted [14] was 85.8% and the Extracted [15] was 91.2%. For the same compound, the Extracted [16] was 96.9%, the Extracted [17] was 97.8% and the remaining at 0.5 h [18] was 96%. The Extracted [19] was 96.9%, the Extracted [20] was 97.8% and the remaining at 24 h [21] was 96.1%. For the same compound, the Distribution [22] was 0.696%.
